A short description of data set [1]: Chemoprevention index, ratio of IC50 for mouse Hepa-1c1c7 cells to drug level required to double specific NADPH:quinone reductase activity in mouse Hepa-1c1c7 cells. In kind it is functional. The procedure, abridged:
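QR induction measured in wild-type Hepa 1c1c7 murine hepatoma cells and two mutant lines (one lacking a functional Ah receptor, one unable to move receptor–ligand complex to the nucleus) by a previously described method; concentrations 2-30 µM; CD = concentration doubling specific QR activity; chemoprevention index = cell-viability IC50 divided by CD.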

Data set [2] is described as follows: Inhibition of mouse Hepa-1c1c7 cells assessed as cell viability. In kind it is functional, cell-based. The procedure, abridged: (§1)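 Cell viability of wild-type and both mutant Hepa 1c1c7 lines measured alongside QR induction; IC50 = half-maximal inhibitory concentration of viability, mean ± SD, n = 2.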
Data set [3] relates to HepG2. The experiment in a line: Induction of antioxidant response element activity in human HepG2 cells at 10 uM by luciferase based chemiluminescence assay. In kind it is functional, cell-based. The procedure, abridged:
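HepG2 human hepatoma cells stably transfected with an ARE-luciferase plasmid were treated with test agent at 10 µM, with DMSO (0.5% final) as vehicle control. Luciferase was read by chemiluminescence and expressed as fold induction over control, as means of three determinations ± SD. Significance was tested by Student's t-test (p < 0.05).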

The nature of data set [4]: Inhibition of mouse Hepa-1c1c7 Bprc1 mutant cells assessed as cell viability. In kind it is functional. In short, it runs like this:
as §1

Data set [5] can be described thus: Chemoprevention index, ratio of IC50 for mouse Hepa-1c1c7 Bprc1 mutant cells to drug level required to double specific NADPH:quinone reductase activity in mouse Hepa-1c1c7 Bprc1 mutant cells. In kind it is functional. In short, it runs like this: (§2)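 Hepa 1c1c7 mutant lines; the index is the IC50 for cell viability (half-maximal inhibition; mean ± SD, n = 2) divided by the concentration that doubles QR specific activity (CD) in the same mutant line.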

The nature of data set [6]: Inhibition of mouse Hepa-1c1c7 TAOc1Bprc1 mutant cells assessed as cell viability. The format is functional. The procedure, abridged:
as §1

Data set [7] in a line: Chemoprevention index, ratio of IC50 for mouse Hepa-1c1c7 TAOc1Bprc1 mutant cells to drug level required to double specific NADPH:quinone reductase activity in mouse Hepa-1c1c7 TAOc1Bprc1 mutant cells. The format is functional. The procedure, abridged: as §2
Data set [8] concerns HepG2. Briefly: Induction of antioxidant response element activity in human HepG2 cells by luciferase based chemiluminescence assay. In kind it is functional, cell-based. The procedure, abridged: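 HepG2 human hepatoma cells stably transfected with an ARE-luciferase plasmid; treated with 1.9-30 µM test agent, 10 µM 4′-bromoflavone or 10 µM sulforaphane positive controls, DMSO 0.5% final as vehicle control; chemiluminescence luciferase read-out as fold over control; mean of three determinations ± SD, Student's t-test p < 0.05.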

Data set [9] relates to HepG2. Briefly: Cytotoxicity against human HepG2 cells at 7.5 to 30 uM. The format is functional, cell-based.
Data set [10] has as its system Rattus norvegicus. The experiment in a line: Inhibition of DMBA-induced mammary carcinogenesis in Sprague-Dawley rat assessed as increase in tumor latency at 5000 mg/kg administered 7 days pre-DMBA challenge continued for 7 days post-DMBA challenge assessed after 120 days. The format is functional, organism-based. Set-up: dose 5000 mg/kg. In short, it runs like this: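 Female Sprague-Dawley rats given DMBA, as described previously; test agent in diet at 2500 or 5000 mg/kg diet from 7 days before to 7 days after DMBA, then unsupplemented diet; 20 rats/group; tumor latency, incidence over 120 days and body weight recorded.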

The test system of data set [11] is Rattus norvegicus. Briefly: Toxicity in DMBA-induced mammary carcinogenesis in Sprague-Dawley rat assessed as body weight changes up to 20000 mg/kg administered 7 days pre-DMBA challenge continued for 7 days post-DMBA challenge assessed after 120 days. The format is organism-based. Set-up: dose 20000 mg/kg. To be noted: in vivo, 2880 h. The procedure, abridged:
(§3)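 Dose-finding prior to tumor study: diets with 1000, 2000, 3000, 4000, 5000 and 20 000 mg/kg diet; toxicity judged by body weight change and necropsy.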

Data set [12] concerns Rattus norvegicus. The experiment in a line: Toxicity in DMBA-induced mammary carcinogenesis in Sprague-Dawley rat assessed as necropsy up to 20000 mg/kg administered 7 days pre-DMBA challenge continued for 7 days post-DMBA challenge assessed after 120 days. The format is organism-based. Set-up: dose 20000 mg/kg. The conditions noted are these: in vivo, 2880 h. In short, it runs like this:
as §3

Data set [13] is described as follows: Inhibition of 7,12-dimethylbenz[a]anthracene-induced preneoplastic lesions in a mouse mammary gland culture at 10 ug/mL. The format is functional.

Molecules are shown by their SMILES. pIC50: −log10 of the molar value. Active and inactive are the calls of the source. The rule behind the calls is not given here. A value given as a limit tells only on which side of the number the result lay.

As usually defined, the pIC50 is −log10 of the IC50, conventionally taken in molar units. What is called inhibition is the change of the read-out against control, counted positive when it falls. A lower inhibition goes with a weak effect.

As for `C[S+]([O-])CCCCN=C=S` (centres undefined) [SULFORAPHANE], the Ratio stood at 21 in [1], 16 in data set [5] and 18 in [7]. The pIC50 in [2] was 5.20; in data set [4], 5.12; in data set [6] it was 5.23. Besides, in the data set on HepG2 [3], the result was Active.
For `O=C(/C=C/c1ccc(O)cc1)c1ccc(O)cc1O` [ISOLIQUIRITIGENIN], the Ratio in [1] worked out at 11; in [5], 2; in data set [7], 10. Moreover, the values for the pIC50 in [2], in [4] and in [6] were 4.71, 4.79 and 4.66, respectively. For the same molecule, the results for the Activity result with HepG2 [8], in the data set on Rattus norvegicus [11] and with Rattus norvegicus [12] were “Dose-dependent effect”, “Non-toxic” and “Non-toxic”, respectively. In addition, the outcome in the data set on HepG2 [9] was inactive. Also, the outcome with Rattus norvegicus [10] was Active. This molecule also yielded an inhibition at 10 µg/mL in data set [13] of 76%.
With `O=c1cc(-c2ccc(Br)cc2)oc2ccccc12`, the Ratio in data set [1] is recorded as above 2700. The pIC50 in data set [2], in data set [4] and in data set [6] was below 4.20 each time. Besides, the outcome in the data set on HepG2 [3] was Active.

Source of the values: ChEMBL document CHEMBL1157302, “Quinone reductase induction as a biomarker for cancer chemoprevention” (J Nat Prod, 2006).
